Results published in PMC3963460 (Synthesis, 2013).

Biological target: PKC rat-brain isozyme mixture
Assay: Protein kinase C isozyme mixture competitive binding assay with
Details: read-out: Kd of (^3H)PDBu; measured under these assay conditions
Outline: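 Rat-brain PKC isozyme mixture in Tris-HCl pH 7.4 buffer with KCl, CaCl2 and BSA, plus phosphatidylserine vesicles; (3H)PDBu added in DMSO. Triplicate vials incubated at 37 °C for 90 min, then 15 min on ice. Nonspecific binding from an unlabelled analogue at 5 μM assay concentration. Filtered through poly(ethyleneamine)-soaked filters, washed with ice-cold 20 mM Tris pH 7.4, scintillation-counted.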

CCCC(=O)OC1C(C)C2(O)C(C=C(CO)CC3(O)C(=O)C(C)=CC32)C2C(C)(C)C12OC(=O)CCC (stereo not shown) [(^3H)PDBu, (^3H)phorbol dibutyrate] was tested, and the Kd was 1.55 nM.
